Format in all cases: functional
Assay [1] relates to Human alphaherpesvirus 1. Kind of assay: Antiviral activity against Herpes simplex virus-1 (Schooler strain). As to conditions: read-out: ID50 (the source's name). The method in brief:
(§1)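 WI-38 monolayers were infected, with virus adsorbed for 1–2 h. They were then overlaid with EMEM maintenance medium (1% carboxymethyl cellulose, 2.5% FBS) containing duplicate drug dilutions. Monolayers were stained after 4–6 days at 37 °C. ID50 was taken as the concentration giving 50% plaque reduction versus virus controls. Titrations were done in duplicate.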

A further assay deals with Human betaherpesvirus 5. Kind of assay: Antiviral activity against Human cytomegalovirus (AD169 strain). As to conditions: read-out: ID50 (the source's name). The method in brief: as §1
Assay [2] deals with Human alphaherpesvirus 3. Description: Antiviral activity against Varicella zoster virus (Ellen strain). As to conditions: read-out: ID50 (the source's name). In outline:
as §1

Assay [3] relates to Human alphaherpesvirus 1. Kind of assay: Antiviral activity against Herpes simplex virus-1 (thymidine kinase deficient strains isolated as BVaraU resistant mutants of HSV-1 (KOS)). To be noted: read-out: ID50 (the source's name). In outline: as §1
Assay [4] relates to Cercopithecine alphaherpesvirus 9. Kind of assay: Antiviral activity against Simina varicella virus (G815 strain). To be noted: read-out: ID50 (the source's name). The method in brief:
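Simian varicella virus G815 was grown from infected Vero cells and assayed by plaque reduction on Vero monolayers. Virus was adsorbed 1–2 h, then overlaid with EMEM (1% carboxymethyl cellulose, 2.5% FBS) containing duplicate drug dilutions. Staining was after 4–6 days at 37 °C. ID50 was the concentration giving 50% plaque reduction versus virus controls.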

Assay [5] deals with Human alphaherpesvirus 3. Kind of assay: Antiviral activity against Varicella zoster virus (9021 strain). To be noted: read-out: ID50 (the source's name). In outline:
as §1

A further assay relates to WI-38. Kind of assay: Tested for growth inhibition against WI-38 cells. As to conditions: Homo sapiens, read-out: ID50 (the source's name). In outline: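 WI-38 cells seeded at 1.2 × 10^6 per well, incubated overnight at 37 °C, then refed with growth medium (EMEM, 10% FBS) holding serial drug dilutions or none, for 3 more days at 37 °C. Quadruplicate cultures per concentration trypsinized and counted daily for viable cells by trypan blue exclusion.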

For assay [6], the system named is Human alphaherpesvirus 3. Description: Antiviral activity against Varicella zoster virus (ppIIa strain). To be noted: read-out: ID50 (the source's name). The method in brief:
as §1

A further assay has as its system Vaccinia virus. Description: Antiviral activity against vaccinia virus (CL strain). As to conditions: Orthopoxvirus vaccinia; read-out: ID50 (the source's name).
Assay [7] in a line: Antiviral activity against Herpes simplex virus-1 (KOS strain). To be noted: Human alphaherpesvirus 1; read-out: ID50 (the source's name). In outline:
as §1

In assay [8] the test system is Human alphaherpesvirus 3. Kind of assay: Antiviral activity against Varicella zoster virus (Kanno-Kohmura thymidine kinase deficient strain). To be noted: read-out: ID50 (the source's name). The method in brief: as §1
Assay [9] relates to Human alphaherpesvirus 3. Kind of assay: Antiviral activity against Varicella zoster virus (Ito strain). To be noted: read-out: ID50 (the source's name). The method in brief:
as §1

For assay [10], the system named is Human alphaherpesvirus 3. Kind of assay: Antiviral activity against Varicella zoster virus (Oka strain). As to conditions: read-out: ID50 (the source's name). In outline: as §1
The test system of another assay is Human alphaherpesvirus 2. Kind of assay: Antiviral activity against Herpes simplex virus-2 (thymidine kinase deficient strains isolated as BVaraU resistant mutants of HSV-1 (KOS)). To be noted: read-out: ID50 (the source's name).

With `O=c1[nH]c(=O)n([C@@H]2CO[C@H](CO)[C@H]2CO)cc1I`, the values for the IC50 in the assay with Human alphaherpesvirus 1 [1], in the assay on Human betaherpesvirus 5 and with Human alphaherpesvirus 3 [2] were 140 µM, greater than 270 µM and 70 µM, respectively.
In the case of `O=c1[nH]c(=O)n([C@@H]2CO[C@H](CO)[C@H]2CO)cc1/C=C/Br`, the IC50 is greater than 290 µM in the assay on Human alphaherpesvirus 1 [3]; 30 µM in assay [4]; 0.5 µM in the assay with Human alphaherpesvirus 3 [5]; greater than 800 µM in the assay with WI-38; 0.3 µM with Human alphaherpesvirus 3 [6]; 3 µM with Human alphaherpesvirus 1 [1]. In addition, the IC50 is greater than 290 µM in the assay with Vaccinia virus; 3 µM in [7]; greater than 290 µM in the assay with Human betaherpesvirus 5; greater than 300 µM with Human alphaherpesvirus 3 [8]; 0.06 µM with Human alphaherpesvirus 3 [9]; 3 µM in the assay on Human alphaherpesvirus 3 [10]. Besides, the IC50 in the assay on Human alphaherpesvirus 3 [2] is 0.1 µM.
Turning to `O=c1ccn([C@@H]2CO[C@H](CO)[C@H]2CO)c(=O)[nH]1`, the IC50 is greater than 410 µM in the assay with Human alphaherpesvirus 1 [1], greater than 410 µM in the assay on Human betaherpesvirus 5 and 100 µM in the assay on Human alphaherpesvirus 3 [2].
Turning to `Nc1ncnc2c1ncn2[C@@H]1CO[C@H](CO)[C@H]1CO`, the IC50 stood at 8 µM in the assay with Human alphaherpesvirus 1 [3]; 4 µM with Human alphaherpesvirus 2; 90 µM in the assay on WI-38; 8 µM with Human alphaherpesvirus 1 [1]; 20 µM in the assay with Vaccinia virus; 4 µM in assay [7]. Further, the IC50 in the assay on Human betaherpesvirus 5 and with Human alphaherpesvirus 3 [2] was 4 µM in each case.
Regarding `Nc1nc(=O)n([C@@H]2CO[C@H](CO)[C@H]2CO)cc1I`, the results for the IC50 in the assay on Human alphaherpesvirus 1 [1], in the assay with Human betaherpesvirus 5 and in the assay with Human alphaherpesvirus 3 [2] were 140 µM, greater than 270 µM and 14 µM, respectively.

These data come from ChEMBL document CHEMBL1126655, “Synthesis and antiviral activity of novel isonucleoside analogs” (J Med Chem, 1993).
